Measurements published in ChEMBL document CHEMBL1629690, “Development of hexadecyloxypropyl tenofovir (CMX157) for treatment of infection caused by wild-type and nucleoside/nucleotide-resistant HIV” (Antimicrob Agents Chemother, 2010).

Assays:
[1] = test system: Human immunodeficiency virus 1; assay: Antiviral activity against HIV1 isolate 061 harboring reverse transcriptase M41L/D67N/K70R/M184V/L210W/T215Y/K219E mutant gene by phenosense assay; assay type: functional, organism-based; details: Human immunodeficiency virus 1, isolate 061
Procedure, shortened: (§1)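 Recombinant-virus PhenoSense HIV assay run on a panel of 30 NRTI-resistant HIV-1 mutants and two wild-type viruses. Each virus is tested across increasing drug concentrations to give an inhibition curve and EC50. Fold change is the test recombinant EC50 divided by the EC50 of the drug-sensitive wild-type reference virus.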

[2] = test system: Human immunodeficiency virus 1; assay: Antiviral activity against HIV1 isolate 069 harboring reverse transcriptase D67E/T69SSG/V75M/M184V/L210W/T215Y mutant gene by phenosense assay; assay type: functional, organism-based; details: Human immunodeficiency virus 1, isolate 069; procedure, shortened: as §1
[3] = test system: Human immunodeficiency virus 1; assay: Antiviral activity against HIV1 isolate 071 harboring reverse transcriptase 65R/S68N/184V mutant gene by phenosense assay; assay type: functional, organism-based; details: Human immunodeficiency virus 1, isolate 071; procedure, shortened: as §1
[4] = test system: Human immunodeficiency virus 1; assay: Antiviral activity against HIV1 isolate 157 harboring reverse transcriptase L74V/M184V mutant gene by phenosense assay; assay type: functional, organism-based; details: Human immunodeficiency virus 1, isolate 157; procedure, shortened: as §1
[5] = test system: Human immunodeficiency virus 1; assay: Antiviral activity against HIV1 isolate 166 harboring reverse transcriptase L74V mutant gene obtained as site-directed mutant of NL4-3 by phenosense assay; assay type: functional, organism-based; details: Human immunodeficiency virus 1, isolate 166; procedure, shortened: as §1
[6] = test system: Human immunodeficiency virus 1; assay: Antiviral activity against HIV1 isolate 174 harboring reverse transcriptase M184V mutant gene obtained as site-directed mutant of NL4-3 by phenosense assay; assay type: functional, organism-based; details: Human immunodeficiency virus 1, isolate 174; procedure, shortened: as §1
[7] = test system: Human immunodeficiency virus 1; assay: Antiviral activity against HIV1 isolate 180 harboring reverse transcriptase K65R mutant gene obtained as site-directed mutant of NL4-3 by phenosense assay; assay type: functional, organism-based; details: Human immunodeficiency virus 1, isolate 180; procedure, shortened: as §1
[8] = test system: Human immunodeficiency virus 1; assay: Antiviral activity against HIV1 isolate 188 harboring reverse transcriptase T215Y/M184V mutant gene by phenosense assay; assay type: functional, organism-based; details: Human immunodeficiency virus 1, isolate 188; procedure, shortened: as §1
[9] = test system: Human immunodeficiency virus 1; assay: Antiviral activity against HIV1 isolate 194 harboring reverse transcriptase M41L/T215Y/M184V mutant gene by phenosense assay; assay type: functional, organism-based; details: Human immunodeficiency virus 1, isolate 194; procedure, shortened: as §1
[10] = test system: Human immunodeficiency virus 1; assay: Antiviral activity against HIV1 isolate 200 harboring reverse transcriptase M41L/L210W/T215Y mutant gene by phenosense assay; assay type: functional, organism-based; details: Human immunodeficiency virus 1, isolate 200; procedure, shortened: as §1
[11] = test system: Human immunodeficiency virus 1; assay: Antiviral activity against HIV1 isolate 201 harboring reverse transcriptase M41L/L210W/T215Y mutant gene by phenosense assay; assay type: functional, organism-based; details: Human immunodeficiency virus 1, isolate 201; procedure, shortened: as §1
[12] = test system: Human immunodeficiency virus 1; assay: Antiviral activity against HIV1 isolate 211 harboring reverse transcriptase D67N/K70R/T215F/K219E/M184V mutant gene by phenosense assay; assay type: functional, organism-based; details: Human immunodeficiency virus 1, isolate 211
Procedure, shortened: (§2)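 PhenoSense HIV recombinant virus assay: patient-derived HIV-1 with major NRTI resistance mutations tested against increasing drug concentrations to give inhibition curves. EC50 is the concentration giving 50% inhibition. Fold change is the test recombinant EC50 divided by the EC50 of a drug-sensitive wild-type reference virus. Panel of 30 NRTI-resistant isolates plus two wild-type viruses.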

[13] = test system: Human immunodeficiency virus 1; assay: Antiviral activity against HIV1 isolate 220 harboring reverse transcriptase K70E/M184V mutant gene by phenosense assay; assay type: functional, organism-based; details: Human immunodeficiency virus 1, isolate 220; procedure, shortened: as §2
[14] = test system: Human immunodeficiency virus 1; assay: Antiviral activity against HIV1 isolate 058 harboring reverse transcriptase M41L/D67N/K70R/L210W/T215F/K219Q mutant gene by phenosense assay relative to wild type; assay type: functional; procedure, shortened: as §1
[15] = test system: Human immunodeficiency virus 1; assay: Antiviral activity against HIV1 isolate 060 harboring reverse transcriptase M41L/D67N/K70R/L210W/T215Y/K219E mutant gene by phenosense assay relative to wild type; assay type: functional; procedure, shortened: as §1
[16] = test system: Human immunodeficiency virus 1; assay: Antiviral activity against HIV1 isolate 061 harboring reverse transcriptase M41L/D67N/K70R/M184V/L210W/T215Y/K219E mutant gene by phenosense assay relative to wild type; assay type: functional; procedure, shortened: as §1
[17] = test system: Human immunodeficiency virus 1; assay: Antiviral activity against HIV1 isolate 069 harboring reverse transcriptase D67E/T69SSG/V75M/M184V/L210W/T215Y mutant gene by phenosense assay relative to wild type; assay type: functional; procedure, shortened: as §1
[18] = test system: Human immunodeficiency virus 1; assay: Antiviral activity against HIV1 isolate 070 harboring reverse transcriptase 65R/S68G mutant gene by phenosense assay relative to wild type; assay type: functional; procedure, shortened: as §1
[19] = test system: Human immunodeficiency virus 1; assay: Antiviral activity against HIV1 isolate 071 harboring reverse transcriptase 65R/S68N/184V mutant gene by phenosense assay relative to wild type; assay type: functional; procedure, shortened: as §1
[20] = test system: Human immunodeficiency virus 1; assay: Antiviral activity against HIV1 isolate 157 harboring reverse transcriptase L74V/M184V mutant gene by phenosense assay relative to wild type; assay type: functional; procedure, shortened: as §1
[21] = test system: Human immunodeficiency virus 1; assay: Antiviral activity against HIV1 isolate 160 harboring reverse transcriptase S68G/V75(I/T)/F77L/Y115F/F116Y /Q151M mutant gene by phenosense assay relative to wild type; assay type: functional; procedure, shortened: as §1
[22] = test system: Human immunodeficiency virus 1; assay: Antiviral activity against HIV1 isolate 174 harboring reverse transcriptase M184V mutant gene obtained as site-directed mutant of NL4-3 by phenosense assay relative to wild type; assay type: functional; procedure, shortened: as §1
[23] = test system: Human immunodeficiency virus 1; assay: Antiviral activity against HIV1 isolate 180 harboring reverse transcriptase K65R mutant gene obtained as site-directed mutant of NL4-3 by phenosense assay relative to wild type; assay type: functional; procedure, shortened: as §1
[24] = test system: Human immunodeficiency virus 1; assay: Antiviral activity against HIV1 isolate 185 harboring reverse transcriptase T215Y mutant gene by phenosense assay relative to wild type; assay type: functional; procedure, shortened: as §1
[25] = test system: Human immunodeficiency virus 1; assay: Antiviral activity against HIV1 isolate 188 harboring reverse transcriptase T215Y/M184V mutant gene by phenosense assay relative to wild type; assay type: functional; procedure, shortened: as §1
[26] = test system: Human immunodeficiency virus 1; assay: Antiviral activity against HIV1 isolate 192 harboring reverse transcriptase M41L/T215Y mutant gene by phenosense assay relative to wild type; assay type: functional; procedure, shortened: as §1
[27] = test system: Human immunodeficiency virus 1; assay: Antiviral activity against HIV1 isolate 194 harboring reverse transcriptase M41L/T215Y/M184V mutant gene by phenosense assay relative to wild type; assay type: functional; procedure, shortened: as §1
[28] = test system: Human immunodeficiency virus 1; assay: Antiviral activity against HIV1 isolate 200 harboring reverse transcriptase M41L/L210W/T215Y mutant gene by phenosense assay relative to wild type; assay type: functional; procedure, shortened: as §1
[29] = test system: Human immunodeficiency virus 1; assay: Antiviral activity against HIV1 isolate 201 harboring reverse transcriptase M41L/L210W/T215Y mutant gene by phenosense assay relative to wild type; assay type: functional; procedure, shortened: as §2
[30] = test system: Human immunodeficiency virus 1; assay: Antiviral activity against HIV1 isolate 203 harboring reverse transcriptase M41L/L210W/T215Y/M184V mutant gene by phenosense assay relative to wild type; assay type: functional; procedure, shortened: as §2
[31] = test system: Human immunodeficiency virus 1; assay: Antiviral activity against HIV1 isolate 204 harboring reverse transcriptase M41L/L210W/T215Y/M184V mutant gene by phenosense assay relative to wild type; assay type: functional; procedure, shortened: as §2
[32] = test system: Human immunodeficiency virus 1; assay: Antiviral activity against HIV1 isolate 206 harboring reverse transcriptase D67N/K70R mutant gene by phenosense assay relative to wild type; assay type: functional; procedure, shortened: as §2
[33] = test system: Human immunodeficiency virus 1; assay: Antiviral activity against HIV1 isolate 212 harboring reverse transcriptase L210W/T215Y mutant gene by phenosense assay relative to wild type; assay type: functional; procedure, shortened: as §2
[34] = test system: Human immunodeficiency virus 1; assay: Antiviral activity against HIV1 isolate 215 harboring reverse transcriptase D67N/K70E mutant gene by phenosense assay relative to wild type; assay type: functional; procedure, shortened: as §2
[35] = test system: Human immunodeficiency virus 1; assay: Antiviral activity against HIV1 isolate 217 harboring reverse transcriptase D67N/K70E/M184V mutant gene by phenosense assay relative to wild type; assay type: functional; procedure, shortened: as §2
[36] = test system: Human immunodeficiency virus 1; assay: Antiviral activity against HIV1 isolate 220 harboring reverse transcriptase K70E/M184V mutant gene by phenosense assay relative to wild type; assay type: functional; procedure, shortened: as §2

Row | SMILES | EC50 [1] [nM] | EC50 [2] [nM] | EC50 [3] [nM] | EC50 [4] [nM] | EC50 [5] [nM] | EC50 [6] [nM] | EC50 [7] [nM] | EC50 [8] [nM] | EC50 [9] [nM] | EC50 [10] [nM] | EC50 [11] [nM] | EC50 [12] [nM] | EC50 [13] [nM] | fold change (FC) [14] | fold change (FC) [15] | fold change (FC) [16] | fold change (FC) [17] | fold change (FC) [18] | fold change (FC) [19] | fold change (FC) [20] | other results
1 | C[C@H](Cn1cnc2c(N)ncnc21)OCP(=O)(O)O [TENOFOVIR ANHYDROUS] | 2000 | 3600 | 940 | 230 | 540 | 410 | 1600 | 620 | 1000 | 2200 | 2300 | 700 | 470 | 3.5 | 4 | 2.2 | 4.7 | 1.7 | 1.2 | 0.29 | fold change (FC) [21]: 2.3; fold change (FC) [22]: 0.54; fold change (FC) [23]: 2; fold change (FC) [24]: 2.4; fold change (FC) [25]: 0.81; fold change (FC) [26]: 1.8; fold change (FC) [27]: 1.3; fold change (FC) [28]: 2.8; fold change (FC) [29]: 3; fold change (FC) [30]: 0.97; fold change (FC) [31]: 1; fold change (FC) [32]: 2.6; fold change (FC) [33]: 1.3; fold change (FC) [34]: 0.96; fold change (FC) [35]: 0.64; fold change (FC) [36]: 0.61
2 | CCCCCCCCCCCCCCCCOCCCOP(=O)(O)CO[C@H](C)Cn1cnc2c(N)ncnc21 [TENOFOVIR EXALIDEX] | 6.1 | 11 | 2.7 | 0.66 | 1.5 | 1.2 | 4.7 | 1.7 | 2.9 | 6 | 6.6 | 1.9 | 1.3 | 4.6 | 3.3 | 2.1 | 6.1 | 1.9 | 1.5 | 0.36 | fold change (FC) [21]: 2; fold change (FC) [22]: 0.62; fold change (FC) [23]: 2.6; fold change (FC) [24]: 2.7; fold change (FC) [25]: 0.9; fold change (FC) [26]: 2.1; fold change (FC) [27]: 1.6; fold change (FC) [28]: 3.2; fold change (FC) [29]: 3.5; fold change (FC) [30]: 1; fold change (FC) [31]: 1.4; fold change (FC) [32]: 3; fold change (FC) [33]: 1.5; fold change (FC) [34]: 1.2; fold change (FC) [35]: 0.78; fold change (FC) [36]: 0.71
3 | Cc1cn([C@H]2C[C@H](N=[N+]=[N-])[C@@H](CO)O2)c(=O)[nH]c1=O [ZIDOVUDINE] | 2200 | 8700 | 11 | 6 | 14 | 9 | 14 | 71 | 180 | 2700 | 2700 | 190 | 4 | 350 | 400 | 58 | 320 | 0.44 | 0.41 | 0.22 | fold change (FC) [21]: 93; fold change (FC) [22]: 0.34; fold change (FC) [23]: 0.51; fold change (FC) [24]: 38; fold change (FC) [25]: 2.6; fold change (FC) [26]: 20; fold change (FC) [27]: 6.5; fold change (FC) [28]: 100; fold change (FC) [29]: 98; fold change (FC) [30]: 3.2; fold change (FC) [31]: 3.9; fold change (FC) [32]: 28; fold change (FC) [33]: 7.6; fold change (FC) [34]: 0.21; fold change (FC) [35]: 0.15; fold change (FC) [36]: 0.13
